# Assay results reported in ChEMBL document CHEMBL4346667 (Eur J Med Chem, 2019).
# The source made the active and inactive calls. The rule behind the calls is not given here.
# Legend:
# Type in all cases: functional
# MCF7 [1] = assay: Induction of apoptosis in human MCF7 cells assessed as necrotic cells at 1 uM after 24 hrs by Annexin V-FITC/propidium iodide staining-based flow cytometric analysis (reference value: 0.2%)
# MCF7 [2] = assay: Induction of apoptosis in human MCF7 cells assessed as necrotic cells at 10 uM after 24 hrs by Annexin V-FITC/propidium iodide staining-based flow cytometric analysis (reference value: 0.1%)
# MCF7 [3] = assay: Induction of apoptosis in human MCF7 cells assessed as early apoptotic cells at 25 uM after 24 hrs by Annexin V-FITC/propidium iodide staining-based flow cytometric analysis (reference value: 2.1%)
# Procedure, shortened: (§1)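 Log-phase cells seeded in 6-well plates and treated after adhesion; incubated in cycles of 6 h on/6 h off up to 48 h. Collected after PBS washes and trypsin, resuspended in Ca2+-enriched binding buffer. Stained with annexin V (1 µg/mL) plus PI (0.5 µg/mL) 15 min in the dark at room temperature. 10,000 events, FL1 vs FL2. At least three repeats.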
# MCF7 [4] = assay: Induction of apoptosis in human MCF7 cells assessed as viable cells at 25 uM after 24 hrs by Annexin V-FITC/propidium iodide staining-based flow cytometric analysis (reference value: 92.1%); details: MCF7, 24 h, read-out: Activity
# MCF7 [5] = assay: Induction of apoptosis in human MCF7 cells assessed as viable cells at 5 uM after 48 hrs by Annexin V-FITC/propidium iodide staining-based flow cytometric analysis (reference value: 87.9%); details: MCF7, 48 h, read-out: Activity
# MCF7 [6] = assay: Induction of apoptosis in human MCF7 cells assessed as early apoptotic cells at 5 uM after 48 hrs by Annexin V-FITC/propidium iodide staining-based flow cytometric analysis (reference value: 9.1%); procedure, shortened: as §1
# MCF7 [7] = assay: Induction of apoptosis in human MCF7 cells assessed as late apoptotic cells at 1 uM after 24 hrs by Annexin V-FITC/propidium iodide staining-based flow cytometric analysis (reference value: 5.6%); procedure, shortened: as §1
# MCF7 [8] = assay: Induction of apoptosis in human MCF7 cells assessed as early apoptotic cells at 50 uM after 24 hrs by Annexin V-FITC/propidium iodide staining-based flow cytometric analysis (reference value: 2.1%); procedure, shortened: as §1
# MCF7 [9] = assay: Induction of apoptosis in human MCF7 cells assessed as early apoptotic cells at 10 uM after 48 hrs by Annexin V-FITC/propidium iodide staining-based flow cytometric analysis (reference value: 9.1%); procedure, shortened: as §1
# MCF7 [10] = assay: Induction of apoptosis in human MCF7 cells assessed as early apoptotic cells at 1 uM after 6 hrs by Annexin V-FITC/propidium iodide staining-based flow cytometric analysis (reference value: 2%); procedure, shortened: as §1
# MCF7 [11] = assay: Induction of apoptosis in human MCF7 cells assessed as late apoptotic cells at 10 uM after 24 hrs by Annexin V-FITC/propidium iodide staining-based flow cytometric analysis (reference value: 5.6%); procedure, shortened: as §1
# MCF7 [12] = assay: Cell cycle arrest in human MCF7 cells assessed as accumulation of cells at G2/M phase at 10 uM up to 48 hrs by propidium iodide double staining based flow cytometric analysis
# MCF7 [13] = assay: Induction of apoptosis in human MCF7 cells assessed as early apoptotic cells at 50 uM after 6 hrs by Annexin V-FITC/propidium iodide staining-based flow cytometric analysis (reference value: 2%); procedure, shortened: as §1
# MCF7 [14] = assay: Induction of apoptosis in human MCF7 cells assessed as late apoptotic cells at […] uM after 24 hrs by Annexin V-FITC/propidium iodide staining-based flow cytometric analysis (reference value: 5.6%); procedure, shortened: as §1
# MCF7 [15] = assay: Induction of apoptosis in human MCF7 cells assessed as necrotic cells at 50 uM after 24 hrs by Annexin V-FITC/propidium iodide staining-based flow cytometric analysis (reference value: 0.2%)
# MCF7 [16] = assay: Induction of apoptosis in human MCF7 cells assessed as late apoptotic cells at 5 uM after 48 hrs by Annexin V-FITC/propidium iodide staining-based flow cytometric analysis (reference value: 2.8%); procedure, shortened: as §1
# MCF7 [17] = assay: Induction of apoptosis in human MCF7 cells assessed as viable cells at 25 uM after 6 hrs by Annexin V-FITC/propidium iodide staining-based flow cytometric analysis (reference value: 92.8%); details: MCF7, 6 h, read-out: Activity
# MCF7 [18] = assay: Induction of apoptosis in human MCF7 cells assessed as necrotic cells at 10 uM after 24 hrs by Annexin V-FITC/propidium iodide staining-based flow cytometric analysis (reference value: 0.2%)
# MCF7 [19] = assay: Induction of apoptosis in human MCF7 cells assessed as late apoptotic cells at 10 uM after 6 hrs by Annexin V-FITC/propidium iodide staining-based flow cytometric analysis (reference value: 4.7%); procedure, shortened: as §1
# MCF7 [20] = assay: Induction of apoptosis in human MCF7 cells assessed as early apoptotic cells at 10 uM after 6 hrs by Annexin V-FITC/propidium iodide staining-based flow cytometric analysis (reference value: 2%); procedure, shortened: as §1
# MCF7 [21] = assay: Antitumor activity against human MCF7 cells xenografted in BALB/c nude mouse assessed as inhibition of tumor growth at 40 mg/kg administered for a week
# Procedure, shortened: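 Male BALB/c nude mice, 4 weeks old, 15-20 g. Log-phase MCF-7 cells in DMEM, 0.1 mL of 1×10^6 cells/mL, injected subcutaneously into the hind leg. Calipers twice weekly; at about 90 mm3, groups of 5. Vehicle was isotonic saline plus 0.005% DMSO. Injected at 40 mg/kg for a week; tumour volume recorded daily.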
# MCF7 [22] = assay: Induction of apoptosis in human MCF7 cells assessed as viable cells at 10 uM after 24 hrs by Annexin V-FITC/propidium iodide staining-based flow cytometric analysis (reference value: 92.1%); details: MCF7, 24 h, read-out: Activity
# MCF7 [23] = assay: Induction of apoptosis in human MCF7 cells assessed as late apoptotic cells at 1 uM after 48 hrs by Annexin V-FITC/propidium iodide staining-based flow cytometric analysis (reference value: 2.8%); procedure, shortened: as §1
# MCF7 [24] = assay: Induction of apoptosis in human MCF7 cells assessed as viable cells at 50 uM after 48 hrs by Annexin V-FITC/propidium iodide staining-based flow cytometric analysis (reference value: 87.9%); details: MCF7, 48 h, read-out: Activity
# MCF7 [25] = assay: Induction of apoptosis in human MCF7 cells assessed as late apoptotic cells at 25 uM after 24 hrs by Annexin V-FITC/propidium iodide staining-based flow cytometric analysis (reference value: 5.6%); procedure, shortened: as §1
# MCF7 [26] = assay: Induction of apoptosis in human MCF7 cells assessed as late apoptotic cells at 1 uM after 6 hrs by Annexin V-FITC/propidium iodide staining-based flow cytometric analysis (reference value: 4.7%); procedure, shortened: as §1
# MCF7 [27] = assay: Induction of apoptosis in human MCF7 cells assessed as early apoptotic cells at 10 uM after 24 hrs by Annexin V-FITC/propidium iodide staining-based flow cytometric analysis (reference value: 2.1%); procedure, shortened: as §1
# MCF7 [28] = assay: Induction of apoptosis in human MCF7 cells assessed as necrotic cells at 50 uM after 24 hrs by Annexin V-FITC/propidium iodide staining-based flow cytometric analysis (reference value: 0.1%)
# MCF7 [29] = assay: Induction of apoptosis in human MCF7 cells assessed as viable cells at 25 uM after 48 hrs by Annexin V-FITC/propidium iodide staining-based flow cytometric analysis (reference value: 87.9%); details: MCF7, 48 h, read-out: Activity
# MCF7 [30] = assay: Induction of apoptosis in human MCF7 cells assessed as late apoptotic cells at 25 uM after 6 hrs by Annexin V-FITC/propidium iodide staining-based flow cytometric analysis (reference value: 4.7%); procedure, shortened: as §1
smiles,measurement,setting,value
COc1cc([C@@H]2c3cc4c(cc3[C@@H](O[C@@H]3O[C@@H]5CO[C@@H](C)O[C@H]5[C@H](O)[C@H]3O)[C@H]3COC(=O)[C@H]23)OCO4)cc(OC)c1O [ETOPOSIDE],Activity,MCF7 [1],0.2%
same,Activity,MCF7 [2],1.4%
same,Activity,MCF7 [3],10.4%
same,viability at 25 µM,MCF7 [4],81.1%
same,viability at 5 µM,MCF7 [5],21.7%
same,Activity,MCF7 [6],62.1%
same,Activity,MCF7 [7],6.8%
same,Activity,MCF7 [8],12.4%
same,Activity,MCF7 [9],60.5%
same,Activity,MCF7 [10],1.6%
same,Activity,MCF7 [11],11.5%
same,Activity,MCF7 [12],Active
same,Activity,MCF7 [13],2.9%
same,Activity,MCF7 [14],12.7%
same,Activity,MCF7 [15],1%
same,Activity,MCF7 [16],15.1%
same,viability at 25 µM,MCF7 [17],90.6%
same,Activity,MCF7 [18],0.8%
same,Activity,MCF7 [19],9.1%
same,Activity,MCF7 [20],2.2%
same,inhibition in vivo at 40 mg/kg,MCF7 [21],43.2%
same,viability at 10 µM,MCF7 [22],73.9%
same,Activity,MCF7 [23],6%
same,viability at 50 µM,MCF7 [24],29.8%
same,Activity,MCF7 [25],7.7%
same,Activity,MCF7 [26],7.1%
same,Activity,MCF7 [27],13.8%
same,Activity,MCF7 [28],0.9%
same,viability at 25 µM,MCF7 [29],25.7%
same,Activity,MCF7 [30],6.7%
